The record followed here is ChEMBL document CHEMBL1150245, “1-Aryl-2-dimethylaminomethyl-2-propen-1-one hydrochlorides and related adducts: A quest for selective cytotoxicity for malignant cells” (Bioorg Med Chem, 2008).

Data set [1] is described as follows: Cytotoxicity against human HPLF cells. It is filed as cell-based. Put shortly:
(§1)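 CC50 is the concentration killing 50% of cells, tested up to a highest concentration of 400 μM. Each value is the average of two independent determinations.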

Another data set concerns RPMI-8226. As to the kind of experiment: Cytotoxicity against human RPMI8226 cells. It is filed as functional, cell-based. The essentials: (§2)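 Part of a human tumour cell line panel screen run by a literature procedure with compounds at 10−8–10−4 M. GI50 is the concentration giving 50% growth inhibition. Where 50% inhibition was not reached at 100 μM, 100 μM was used as the value.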

A short description of data set [2]: Cytotoxicity against human Molt4/C8 cells after 72 hrs. The data set is classed as functional, cell-based. Particulars: MOLT-4, 72 h. Put shortly: (§3)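 Human transformed T-lymphocytes exposed to a range of compound concentrations at 37 °C for 72 h. IC50 is the concentration giving 50% inhibition of cell growth.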
A short description of data set [3]: Cytotoxicity against human HGF cells. It is filed as cell-based. Put shortly: as §1
The nature of data set [4]: Cytotoxicity against human HPC cells. The data set is classed as cell-based. The essentials:
as §1

The test system of the next data set is K562. As to the kind of experiment: Cytotoxicity against human K562 cells. The data set is classed as functional, cell-based. Put shortly: as §2
In data set [5] the test system is HL-60. As to the kind of experiment: Cytotoxicity against human HL60 cells. The data set is classed as functional. Put shortly:
as §1

The subject of data set [6] is CCRF-CEM. As to the kind of experiment: Cytotoxicity against human CEM cells after 72 hrs. The data set is classed as functional, cell-based. Put shortly: as §3
Data set [7] has as its system L1210. In words: Cytotoxicity against mouse L1210 cells after 48 hrs. Particulars: L1210, 48 h.
Data set [8] deals with HSC-2. In words: Cytotoxicity against human HSC2 cells. The data set is classed as functional. Put shortly: as §1
In a further data set the test system is HSC-4. In words: Cytotoxicity against human HSC4 cells. It is filed as functional. The essentials: as §1
A further data set relates to SR. In words: Cytotoxicity against human SR cells. The data set is classed as cell-based. Put shortly:
as §2

In data set [9] the test system is CCRF-CEM. In words: Cytotoxicity against human CCRF-CEM cells. The data set is classed as functional, cell-based. Put shortly:
as §2

The subject of data set [10] is HL-60. In words: Induction of apoptosis in human HL60 cells after 6 hrs. The data set is classed as functional, cell-based. Put shortly:
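Apoptosis read out as DNA fragmentation. 5 × 10^5 cells were incubated for 6 h with 0.5, 1, 2, 4, 8 or 16 μM compound. DNA was run alongside a molecular weight marker and scored for an internucleosomal ladder versus a smear. The experiment was repeated.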

For data set [11], the system named is HL-60. In words: Induction of apoptosis assessed as activation of caspase 8 activity in human HL60 cells after 4 hrs. The data set is classed as functional, cell-based. Put shortly:
(§4)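 Caspase activation measured in neoplastic cells seeded at 4 × 10^4 cells and incubated with compound for 4 h. Each value is the mean of two or three experiments.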

Data set [12] concerns L1210. In words: Cytotoxicity against mouse L1210 cells after 72 hrs. It is filed as functional, cell-based. Particulars: L1210, 72 h.
Data set [13] concerns HL-60. In words: Induction of apoptosis assessed as activation of caspase 9 activity in human HL60 cells after 4 hrs. It is filed as functional, cell-based. Put shortly: as §4
Data set [14] relates to HL-60. As to the kind of experiment: Induction of apoptosis assessed as activation of caspase 3 activity in human HL60 cells after 4 hrs. It is filed as functional, cell-based. Put shortly: as §4
Data set [15] relates to HSC-2. As to the kind of experiment: Induction of apoptosis assessed as activation of caspase 3 activity in human HSC2 cells after 4 hrs. The data set is classed as functional, cell-based. The essentials:
as §4

Activity calls are given as the source filed them. The rule behind the calls is not given here. A value given as a limit tells only on which side of the number the result lay.

Turning to `COc1ccc(C(=O)C(CO)CN(C)C)cc1` (configuration not stated), the cytotoxic concentration (CC50) (as a rule, the concentration at which the toxic effect on the cells reaches its halfway point) in data set [1] is 4.9 µM; in [3], 4 µM; in [4] it was 5.3 µM; in the data set with HL-60 [5], 0.46 µM; in the data set with HSC-2 [8], 2.5 µM; with HSC-4 it was 5.2 µM. For the same compound, the IC50 (as a rule, the midpoint of a concentration-inhibition curve) in the data set with RPMI-8226 was determined as 20 µM; in data set [2], 4.9 µM; in the data set with K562 it was 0.49 µM; in the data set with CCRF-CEM [6], 1.15 µM; with L1210 [7], 1.57 µM.

`C=C(CN(C)C)C(=O)c1ccc(Cl)cc1`: the half-maximal cytotoxic concentration (CC50) in data set [1] is 9.2 µM; in data set [3], 6.1 µM; in data set [4], 6 µM; in the data set with HL-60 [5] it was < 3.1 µM; with HSC-2 [8], 5.1 µM; in the data set with HSC-4, 6.4 µM. Further, the IC50 in [2] was determined as 30.2 µM; in the data set on SR, 3.98 µM; in the data set on K562 it was 3.47 µM; with CCRF-CEM [9], 3.31 µM; in the data set with CCRF-CEM [6], 32.6 µM; in the data set with L1210 [7], 26.5 µM.

Take `CN(C)CC(CO)C(=O)c1ccccc1` (configuration not stated): the CC50 in [1] was 5.2 µM; in data set [3], 4.4 µM; in data set [4], 5.5 µM; in the data set on HL-60 [5], 0.41 µM; in the data set with HSC-2 [8], 5.2 µM; with HSC-4, 6.5 µM. Moreover, the concentration for half-maximal inhibition (IC50) came to 5.84 µM in data set [2], 1.42 µM with CCRF-CEM [6] and 1.65 µM in the data set on L1210 [7].

As to `C=C(CN(C)C)C(=O)c1ccc(OC)cc1`, the CC50 was 9.2 µM in data set [1]; 6.8 µM in [3]; 5.1 µM in data set [4]; < 3.4 µM in the data set on HL-60 [5]; 5.9 µM with HSC-2 [8]; 6.1 µM in the data set on HSC-4. The IC50 in the data set on RPMI-8226 came out at 21.4 µM; in data set [2], 21.3 µM; with SR, 14.5 µM; in the data set on L1210 [12], 5.08 µM; with K562, 1.05 µM; with CCRF-CEM [9] it was 0.37 µM. The IC50 with CCRF-CEM [6] worked out at 10.6 µM. The outcome with HL-60 [10], in the data set with HL-60 [11], with HL-60 [13], in the data set with HL-60 [14] and in the data set with HSC-2 [15] was Active.

Take `CN(C)CC(CO)C(=O)c1ccc([N+](=O)[O-])cc1` (configuration not stated): the CC50 in data set [1] came out at 176 µM; in data set [3], 271 µM; in [4] it was 227 µM; with HL-60 [5], 35 µM; in the data set on HSC-2 [8] it was 73 µM; in the data set on HSC-4, 99 µM. Moreover, the figures for the IC50 (in data set [2]; in the data set with CCRF-CEM [6]; with L1210 [7]) were 36.8 µM, 12.2 µM and 42.6 µM, respectively.

On to `CN(C)CC(CSCCO)C(=O)c1ccc([N+](=O)[O-])cc1` (configuration not stated), for which the half-maximal cytotoxic concentration (CC50) in data set [1] stood at 400 µM; in data set [3], 390 µM; in [4], 400 µM; in the data set on HL-60 [5] it was 353 µM; in the data set on HSC-2 [8] it was 165 µM; in the data set with HSC-4 it was 264 µM. Also, the IC50 was 38 µM in the data set with RPMI-8226; > 500 µM in [2]; > 100 µM in the data set on SR; > 100 µM in the data set with K562; > 100 µM with CCRF-CEM [9]; > 500 µM with CCRF-CEM [6]. The concentration for half-maximal inhibition (IC50) with L1210 [7] was > 500 µM.

Turning to `Cc1ccc(C(=O)C(CO)CN(C)C)cc1` (configuration not stated), the CC50 in data set [1] was 9.8 µM; in data set [3] it was 4.9 µM; in data set [4], 5.7 µM; in the data set with HL-60 [5] it was < 3.1 µM; in the data set on HSC-2 [8], 6.3 µM; in the data set with HSC-4, 5.8 µM. In addition, the IC50 in data set [2] amounted to 21 µM; in the data set on CCRF-CEM [6], 8.22 µM; in the data set with L1210 [7], 6.55 µM.

Regarding `CN(C)CC(CO)C(=O)c1ccc(Cl)cc1` (configuration not stated), the CC50 in [1] is 12 µM; in [3], 5.8 µM; in [4], 5.4 µM; with HL-60 [5], < 3.1 µM; in the data set on HSC-2 [8], 6 µM; with HSC-4, 8 µM. The IC50 in [2] was determined as 30.9 µM; in the data set with SR, 0.63 µM; in the data set on K562, 0.33 µM; in the data set on CCRF-CEM [9], 0.32 µM; in the data set with CCRF-CEM [6], 33.1 µM; with L1210 [7], 22 µM.

With `N[C@@H](Cc1ccc(N(CCCl)CCCl)cc1)C(=O)O` [MELPHALAN], the CC50 in [1] is > 200 µM; in [3], > 200 µM; in data set [4], > 200 µM; in the data set with HL-60 [5], 6 µM; in the data set on HSC-2 [8], 35 µM; in the data set with HSC-4 it was 81 µM. In addition, the IC50 in the data set on RPMI-8226 amounted to 66.1 µM; in the data set on CCRF-CEM [9] it was 6.17 µM.

Consider `C=C(CN(C)C)C(=O)c1ccccc1`, for which the CC50 was determined as 52 µM in data set [1]; 26 µM in data set [3]; 31 µM in [4]; 12 µM in the data set with HL-60 [5]; 29 µM with HSC-2 [8]; 33 µM in the data set with HSC-4. The IC50 is 1.91 µM in the data set with RPMI-8226; 146 µM in data set [2]; 0.55 µM with SR; 52.2 µM in the data set on L1210 [12]; 2.19 µM in the data set on K562; 0.4 µM in the data set with CCRF-CEM [9]. In the data set on CCRF-CEM [6], the IC50 was determined as 65.6 µM.

Take `C=C(CN(C)C)C(=O)c1ccc(C)cc1`: the CC50 was 8.1 µM in data set [1]; 6.1 µM in [3]; 6.9 µM in [4]; 0.45 µM in the data set on HL-60 [5]; 3.4 µM in the data set with HSC-2 [8]; 7.6 µM with HSC-4. The values for the IC50 (in [2]; in the data set on CCRF-CEM [6]; in the data set with L1210 [7]) were 35.5 µM, 11.4 µM and 11.1 µM, respectively.

On to `C=C(CN(C)C)C(=O)c1ccc([N+](=O)[O-])cc1`, for which the CC50 stood at 26 µM in [1]; 19.3 µM in data set [3]; 30 µM in [4]; 1.6 µM with HL-60 [5]; 8.2 µM with HSC-2 [8]; 19 µM with HSC-4. Besides, the IC50 in data set [2] came out at 8.95 µM; with CCRF-CEM [6], 7.91 µM; with L1210 [7] it was 8.61 µM.
